Shown are actives, neighbours in structure and some others; about 2.5% of the full set was active somewhere.
SENP8 block-1 = blocks the human protease SENP8; Q96LD8; inhibition, % at 10 µM; 330,000 compounds, 1.2% hits; purified SENP8, Z-RLRGG-aminoluciferin cleavage, luminescence; in the data active means inhibition above about 50%
Target sequence (Q96LD8 whole entry, looked up): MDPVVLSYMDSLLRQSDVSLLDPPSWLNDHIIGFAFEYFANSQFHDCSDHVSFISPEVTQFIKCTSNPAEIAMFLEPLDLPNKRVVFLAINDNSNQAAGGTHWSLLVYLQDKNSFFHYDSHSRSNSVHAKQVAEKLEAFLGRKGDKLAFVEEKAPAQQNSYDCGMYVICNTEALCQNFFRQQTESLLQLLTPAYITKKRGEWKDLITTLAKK
SENP1 FRET inh = SENP1 (human) catalytic domain inhibition. Q9P0U3. recombinant SENP1 catalytic domain, CyPet-SUMO1-YPet FRET cleavage. inhibition, % at 10 µM. 360,000 compounds, 0.21% hits. AID 624204;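 active means inhibition at least 30% at 10 µM, raw YFP signal under a set limit, fluorescence ratio 0.5 to 1.5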
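material = recombinant human SENP1 catalytic domain, His6-tagged | quantity = 20 pM enzyme | reagent = 25 nM SUMO1 FRET substrate | compound dosing = 10 µM single point, 0.5% DMSO | timing = 50 min enzyme reaction, room temperature, light-protected | detection = FRET, CFP and YFP emission | control set = no-enzyme low, enzyme-DMSO high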
SENP7 block = blocks the human protease SENP7. recombinant SENP7, Z-RLRGG-aminoluciferin luminescence, 40 min. inhibition, % at 5 µM. 330,000 compounds, 1.5% hits;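 active means inhibition above about 50% at the single test dose, limit read from the data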
Target sequence (Q9BQF6 706-1050 limits assumed): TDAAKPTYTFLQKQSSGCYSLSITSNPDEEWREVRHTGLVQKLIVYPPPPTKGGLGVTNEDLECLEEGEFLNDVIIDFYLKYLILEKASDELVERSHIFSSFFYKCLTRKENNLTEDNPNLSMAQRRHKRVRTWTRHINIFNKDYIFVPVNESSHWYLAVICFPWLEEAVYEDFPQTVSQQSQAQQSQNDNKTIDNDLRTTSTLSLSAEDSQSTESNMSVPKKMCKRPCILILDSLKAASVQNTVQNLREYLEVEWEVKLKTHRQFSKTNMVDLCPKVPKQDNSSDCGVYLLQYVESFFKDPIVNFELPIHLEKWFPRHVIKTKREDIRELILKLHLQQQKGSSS
SENP8 block-2 = inhibitors of human SENP8 protease; Q96LD8; 360,000 compounds, 0.64% hits; inhibition, % at 20 µM; recombinant SENP8, Nedd8 substrate fluorescence; in the data active means inhibition mostly above about 40%, no sharp cut-off; inactive means mostly below about 27%
SENP6 inh = blocks the human protease SENP6 | Q9GZR1 | Recombinant SENP6 catalytic domain, aminoluciferin luminescence | inhibition, % at 10 µM | 330,000 compounds, 1.8% hits;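 active means inhibition above about 50% at the single tested dose, limit read from the data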
SENP8 inh conf = SENP8 (human) inhibition, single concentration confirmation; shares compounds with SENP8 block-2; purified SENP8, Nedd8-AMC/pro-Nedd8 cleavage fluorescence, 30 min; inhibition, % at 25 µM; 1,400 compounds, 15% hits; in the data active means inhibition mostly above about 39%, no sharp cut-off; inactive means mostly below about 34%
Numbers stand for hits; . = inactive; / = not tested or not shown.

SMILES | SENP8 block-1 | SENP1 FRET inh | SENP7 block | SENP8 block-2 | SENP6 inh | SENP8 inh conf
COc1ccc(C(=O)N2CCC3(CC2)NCCc2[nH]cnc23)cc1OC | . | . | . | . | . | /
C1CCN(c2nc3nonc3nc2NCC2CCOCC2)CC1 | . | . | . | 44 | . | .
O=[N+]([O-])c1ccc(Cl)cc1Sc1cccc2cccnc12 | . | . | . | 42 | . | .
COc1cccc(CNC(=S)NC2CC2)c1 | . | . | . | . | . | /
COC/C=C/C1=CC2=CC(=O)C(C)(OC(=O)c3cnc4ccccc4n3)C(=O)C2=CN1CCN1CCOCC1 (centres undefined) | . | . | . | . | . | /
O=C(Nc1cccnc1)c1ccc([N+](=O)[O-])s1 | . | . | . | 43 | . | .
NCC(=O)NCC(=O)NC[C@H]1O[C@@H](n2cnc3c(N)ncnc32)[C@H](O)[C@@H]1O | / | . | . | . | / | /
C#CCOCCOCCOCCNc1nc(N2CCN(C(=O)[C@H](CCCCN)n3cc(CN)nn3)CC2)nc(N2CCN(C(=O)[C@H](CCCCN)n3cc([C@@H](N)CC(N)=O)nn3)CC2)n1 | / | . | / | 40.2 | / | .
CCc1nn(CC(=O)N2CC(C)CC(C)C2)c(=O)c2cccn12 (centres undefined) | . | . | . | . | . | /
CC1(/[N+]([O-])=C/c2ccc(Cl)cc2Cl)CCCCC1=O (centres undefined) | . | . | . | 46 | . | .
COc1ccc2c(c1OC)C(=O)OC2N1C(=O)CC[C@H]1C(=O)Nc1ccc2c(c1)OCO2 (some centres undefined) | . | . | . | 44 | . | .
CSCCC(NC(=O)COc1ccccc1)C(=O)NCC(C)(C)N1CCOCC1 (centres undefined) | / | . | / | . | / | /
COc1cccc(NC(=S)NN=C2CCC(C(C)(C)C)CC2)c1 (centres undefined) | . | . | . | 47 | . | .
CC(C)C[C@H](NC(=O)N1CC(=O)Nc2ccccc21)C(=O)N[C@H](Cc1c[nH]c2ccccc12)C(=O)O | . | . | . | 51 | . | .
Cc1ccc(OCCCCN2CCCCC2)cc1 | . | . | . | . | . | /
O=C(c1ccc([N+](=O)[O-])cc1)N1CCC(n2nnc3cc(F)ccc32)CC1 | . | . | . | . | . | /
COC(=O)CCCC1=CC2=C(c3ccccc3)C(=O)C(C)(OC(=O)C3CCCC3)C(=O)C2=CN1Cc1ccco1 (centres undefined) | . | . | . | . | . | /
CC1(C)CC(=O)c2c(O)cc(OCC(=O)Nc3ccc(S(N)(=O)=O)cc3)cc2O1 | . | . | . | 57 | . | .
O=C(CSC(=S)N1CCCC1)N(Cc1nnc(-c2ccccc2Cl)o1)C1CC1 | . | . | . | . | . | /
CCc1ccc2c(c1)c1nc(C)sc1n2CC | . | . | . | 95.7 | . | .
Cc1nc(-c2ccccc2)sc1C1(C)CC(c2ccc(OC(F)(F)F)cc2)=NO1 (centres undefined) | . | . | . | . | . | /
Cc1c(NC(=S)N/N=C/c2ccc(N(C)C)cc2)c(=O)n(-c2ccccc2)n1C | . | . | . | . | . | /
COc1ccccc1C(=O)N1CCN(C(=O)[C@H]2O[C@@H](n3ccc(=O)[nH]c3=O)[C@H](O)[C@@H]2O)CC1 | / | . | / | . | / | /
CC(C(=O)NCCN1CCOCC1)(c1ccccc1)c1ccccc1 | . | . | . | 67 | . | .
Cc1ccc(NC2CNC(=O)NC2=O)cc1C (centres undefined) | / | . | / | . | / | /
SMILES | SENP8 block-1 | SENP1 FRET inh | SENP7 block | SENP8 block-2 | SENP6 inh | SENP8 inh conf
CCOc1ccc(CCN2C(=S)N([C@@H](Cc3ccc(O)cc3)CN3CCC[C@@H]3CN3C(=S)NC[C@@H]3CC(C)C)C[C@@H]2CC(C)C)cc1 | / | . | / | . | / | /
CC(=O)C1=NN(c2ccccc2)C(c2ccc3c(c2)OCO3)N1c1ccc(N2CCOCC2)cc1 (centres undefined) | . | . | . | 43.6 | . | .
O=C(COc1ccccc1)N1CCN(C(=O)c2cccc(F)c2)CC1 | . | . | . | 41 | . | .
Cc1c(C#N)c(O)n(C)c(=O)c1N=Nc1ccc(S(N)(=O)=O)cc1 | / | . | / | 49 | / | .
CSc1nnc(C)c(/C=C/NOCc2cccc(F)c2)n1 | . | . | . | 39.5 | . | 57.4
CCN(CC)S(=O)(=O)c1cc([N+](=O)[O-])ccc1NNC(=O)Nc1ccccc1OC | . | . | . | 51 | . | .
Cc1ccccc1-c1cc2nc(NCCc3ccncc3)n(C)c(=O)c2s1 | / | . | / | . | / | /
COc1ccccc1/C=C/C(=O)Nc1cccnc1Cl | . | . | . | . | . | /
Cc1cc(N2C(=O)Cc3ccccc3C2=O)ccc1C(C)C | . | . | . | 78 | . | .
O=C(Nc1cc(-c2ccccc2)[nH]n1)c1ccc(Cl)cc1 | . | . | 67.2 | 40.2 | 68.7 | .
Cc1ccc(OCCCC(=O)N(C)CC(=O)Nc2ccccc2Br)cc1 | . | . | . | 37 | . | .
COc1ccccc1C=NNC(=O)NN=Cc1ccccc1OC | / | . | / | . | / | /
CCOC(=O)C1(C)C=C(Nc2ccc(O)cc2)C(=O)N1c1ccc(O)cc1 (centres undefined) | . | . | . | 61 | . | .
CC(=O)Nc1ccc(C(=O)O)cc1 | . | . | . | 46 | . | .
CN(CCO)c1cc(Sc2nc3ccccc3s2)c2nonc2c1[N+](=O)[O-] | . | . | . | 55 | . | .
CCCCOc1cc(NCc2ccccc2)c2ncn(C(C)C)c2c1 | . | . | . | 51 | . | 65
O=C(CNc1ccc2ccccc2c1)N/N=C/c1ccc(C(=O)O)cc1 | . | . | . | . | . | /
CC(Nc1ccc(Cl)cc1)c1cc(Cl)ccc1O (centres undefined) | . | . | . | . | . | /
Cc1cc(C)n(-c2cc(-n3nc(C)cc3C)ncn2)n1 | . | . | . | . | . | /
CC(C)CN1CCC1(C)C(=O)Nc1cc(-c2ccccc2)nn1C (centres undefined) | / | . | / | . | / | /
COC(=O)c1ccc(NC(=O)C(=O)c2c[nH]c3ccccc23)cc1 | . | . | . | . | . | /
Cc1cc2c(NC(=O)CC(C)(C)CC(=O)O)cccc2nn1 | . | . | . | 43.7 | . | .
Cc1c(C(=O)Nc2ccc3c(c2)OCCO3)cnn1C | . | . | . | . | . | /
COc1ccc(NC2CCCN(C(=O)CSc3ccccn3)C2)cc1OC (centres undefined) | . | . | . | 27.9 | . | .
CCC(CC)C(=O)N(C)c1c(C)nc2c(OCC=C(C)C)cccn12 | / | . | / | 40.1 | / | .
Cc1cc2c(N)cccc2nn1 | 95.5 | . | . | 113.6 | 91.4 | 45.2
CN(C(=O)c1ccc(NC(=O)Cc2ccc(NC(=O)C3CCCN(C(=O)C4CC4)C3)cc2)cc1)C1CC1 (centres undefined) | . | . | . | . | . | /
CCc1nc2c(OCC=C(C)C)cccn2c1N(C)C(=O)c1ccccc1F | / | . | / | 41.1 | / | .
COc1ccc(NC(=O)Nc2ccc(F)cc2F)c(C)c1 | . | . | . | . | . | /
Cn1ccc(C(=O)Nc2ccc3c(c2)OCCO3)n1 | . | . | . | . | . | /

Screening results as filed in PubChem BioAssay.
